# Key:
# Type in all cases: functional
# [1] = test system: Candida tropicalis; experiment: Antimicrobial activity against Candida tropicalis by broth microdilution method
# In short: (§1)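 Clinical isolates from human patients, tested by broth microdilution using the AFST-EUCAST reference procedure for fermentative yeasts. The MIC was read per that reference method.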
# [2] = test system: Nakaseomyces glabratus; experiment: Antimicrobial activity against Candida glabrata by broth microdilution method; in short: as §1
# [3] = test system: Pichia kudriavzevii; experiment: Antimicrobial activity against Candida krusei by broth microdilution method; in short: as §1
# [4] = test system: Clavispora lusitaniae; experiment: Antimicrobial activity against Candida lusitaniae by broth microdilution method; in short: as §1
# [5] = test system: Diutina rugosa; experiment: Antimicrobial activity against Candida rugosa by broth microdilution method; in short: as §1
# [6] = test system: Debaryomyces hansenii; experiment: Antimicrobial activity against Candida famata by broth microdilution method; in short: as §1
# [7] = test system: [Candida] inconspicua; experiment: Antimicrobial activity against Candida inconspicua by broth microdilution method; details: Pichia inconspicua; in short: as §1
# [8] = test system: [Candida] zeylanoides; experiment: Antimicrobial activity against Candida zeylanoides by broth microdilution method; details: Dujonia zeylanoides; in short: as §1
# [9] = test system: Magnusiomyces capitatus; experiment: Antimicrobial activity against Dipodascus capitatus by broth microdilution method
# [10] = test system: Yarrowia lipolytica; experiment: Antimicrobial activity against Yarrowia lipolytica by broth microdilution method
# [11] = test system: Geotrichum candidum; experiment: Antimicrobial activity against Galactomyces geotrichum by broth microdilution method
# [12] = test system: Cryptococcus deneoformans; experiment: Antimicrobial activity against Cryptococcus neoformans var. neoformans by broth microdilution method
# In short: (§2)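 Clinical isolates of nonfermentative yeasts, tested by broth microdilution following EUCAST recommendations. The only change from that method was a minor modification to improve growth.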
# [13] = test system: Trichosporon inkin; experiment: Antimicrobial activity against Trichosporon inkin by broth microdilution method
# In short: (§3)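 Nonfermentative yeast clinical isolates (Rhodotorula, Trichosporon) tested by broth microdilution. The EUCAST yeast recommendations were followed strictly, with one minor modification to improve growth. MIC was read as the endpoint.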
# [14] = test system: Trichosporon ovoides; experiment: Antimicrobial activity against Trichosporon ovoides by broth microdilution method; in short: as §3
# [15] = test system: Naganishia albida; experiment: Antimicrobial activity against Cryptococcus albidus by broth microdilution method; in short: as §2
# [16] = test system: Ustilago; experiment: Antimicrobial activity against Ustilago spp by broth microdilution method
# [17] = test system: Papiliotrema laurentii; experiment: Antimicrobial activity against Cryptococcus laurentii by broth microdilution method; in short: as §2
# [18] = test system: Trichosporon; experiment: Antimicrobial activity against Trichosporon spp. by broth microdilution method; in short: as §3
# [19] = test system: Aspergillus flavus; experiment: Antimicrobial activity against Aspergillus flavus by broth microdilution method
# In short: (§4)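 Clinical mould isolates, tested by broth microdilution using the AFST-EUCAST reference method for filamentous fungi. For echinocandins, the endpoint was the minimum effective concentration: the lowest drug concentration giving aberrant hyphal growth, read with an inverted microscope.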
# [20] = test system: Aspergillus niger; experiment: Antimicrobial activity against Aspergillus niger by broth microdilution method; in short: as §4
# [21] = test system: Aspergillus nidulans; experiment: Antimicrobial activity against Aspergillus nidulans by broth microdilution method; in short: as §4
# [22] = test system: Aspergillus sydowii; experiment: Antimicrobial activity against Aspergillus sydowii by broth microdilution method; in short: as §4
# [23] = test system: Aspergillus versicolor; experiment: Antimicrobial activity against Aspergillus versicolor by broth microdilution method; in short: as §4
# [24] = test system: Aspergillus ochraceus; experiment: Antimicrobial activity against Aspergillus ochraceus by broth microdilution method; in short: as §4
# [25] = test system: Aspergillus glaucus; experiment: Antimicrobial activity against Aspergillus glaucus by broth microdilution method; in short: as §4
# [26] = test system: Aspergillus; experiment: Antimicrobial activity against Aspergillus spp. by broth microdilution method; in short: as §4
# [27] = test system: Penicillium; experiment: Antimicrobial activity against Penicillium spp. by broth microdilution method
# In short: (§5)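 Filamentous fungus clinical isolates tested by the AFST-EUCAST reference broth microdilution method for moulds. For echinocandins, the endpoint was the minimum effective concentration: the lowest drug concentration giving aberrant hyphal growth, read with an inverted microscope.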
# [28] = test system: Fusarium solani; experiment: Antimicrobial activity against Fusarium solani by broth microdilution method; in short: as §5
# [29] = test system: Acremonium sp.; experiment: Antimicrobial activity against Acremonium sp.by broth microdilution method; in short: as §4
# [30] = test system: Trichoderma; experiment: Antimicrobial activity against Trichoderma spp. by broth microdilution method; in short: as §5
# [31] = test system: Phialemonium curvatum; experiment: Antimicrobial activity against Phialemonium curvatum by broth microdilution method; details: Thyridium curvatum; in short: as §5
# [32] = test system: Fusarium equiseti; experiment: Antimicrobial activity against Fusarium equiseti by broth microdilution method; in short: as §4
# [33] = test system: Coprinellus domesticus; experiment: Antimicrobial activity against Hormographiella verticillata by broth microdilution method; in short: as §5
# [34] = test system: Aureobasidium pullulans; experiment: Antimicrobial activity against Aureobasidium pullulans by broth microdilution method
# [35] = test system: Hortaea werneckii; experiment: Antimicrobial activity against Hortaea werneckii by broth microdilution method
# [36] = test system: Lichtheimia corymbifera; experiment: Antimicrobial activity against Mycocladus corymbiferus by broth microdilution method; in short: as §5
# [37] = test system: Rhizopus arrhizus; experiment: Antimicrobial activity against Rhizopus oryzae by broth microdilution method; in short: as §5
# [38] = test system: Mucor; experiment: Antimicrobial activity against Mucor spp.by broth microdilution method; in short: as §5
# [39] = test system: Saksenaea vasiformis; experiment: Antimicrobial activity against Saksenaea vasiformis by broth microdilution method; in short: as §5
# [40] = test system: Exophiala jeanselmei; experiment: Antimicrobial activity against Exophiala jeanselmei by broth microdilution method
structure (smiles),measurement,setting,value
CC[C@@H]([C@H](C)O)n1ncn(-c2ccc(N3CCN(c4ccc(OC[C@@H]5CO[C@@](Cn6cncn6)(c6ccc(F)cc6F)C5)cc4)CC3)cc2)c1=O [POSACONAZOLE],MIC50,[1],0.02 µg/mL
same,MIC90,[1],0.03 µg/mL
same,MIC50,[2],0.25 µg/mL
same,MIC90,[2],1 µg/mL
same,MIC50,[3],0.12 µg/mL
same,MIC90,[3],0.25 µg/mL
same,MIC50,[4],0.02 µg/mL
same,MIC90,[4],0.02 µg/mL
same,MIC50,[5],0.03 µg/mL
same,MIC90,[5],> 8 µg/mL
same,MIC50,[6],0.03 µg/mL
same,MIC90,[6],> 8 µg/mL
same,MIC50,[7],0.03 µg/mL
same,MIC90,[7],> 8 µg/mL
same,MIC50,[8],0.03 µg/mL
same,MIC90,[8],> 8 µg/mL
same,MIC50,[9],0.5 µg/mL
same,MIC90,[9],0.5 µg/mL
same,MIC50,[10],0.25 µg/mL
same,MIC90,[10],2 µg/mL
same,MIC50,[11],0.5 µg/mL
same,MIC90,[11],0.5 µg/mL
same,MIC50,[12],0.12 µg/mL
same,MIC90,[12],0.5 µg/mL
same,MIC50,[13],0.06 µg/mL
same,MIC90,[13],0.12 µg/mL
same,MIC50,[14],0.25 µg/mL
same,MIC90,[14],> 8 µg/mL
same,MIC50,[15],0.25 µg/mL
same,MIC90,[15],> 8 µg/mL
same,MIC50,[16],0.25 µg/mL
same,MIC90,[16],> 8 µg/mL
same,MIC50,[17],0.25 µg/mL
same,MIC90,[17],> 8 µg/mL
same,MIC50,[18],0.25 µg/mL
same,MIC90,[18],> 8 µg/mL
same,MIC50,[19],0.12 µg/mL
same,MIC90,[19],0.25 µg/mL
same,MIC50,[20],0.25 µg/mL
same,MIC90,[20],0.5 µg/mL
same,MIC50,[21],0.06 µg/mL
same,MIC90,[21],0.25 µg/mL
same,MIC50,[22],0.25 µg/mL
same,MIC90,[22],0.5 µg/mL
same,MIC50,[23],0.25 µg/mL
same,MIC90,[23],0.5 µg/mL
same,MIC50,[24],0.12 µg/mL
same,MIC90,[24],> 8 µg/mL
same,MIC50,[25],0.12 µg/mL
same,MIC90,[25],> 8 µg/mL
same,MIC50,[26],0.12 µg/mL
same,MIC90,[26],> 8 µg/mL
same,MIC50,[27],0.25 µg/mL
same,MIC90,[27],4 µg/mL
same,MIC50,[28],> 8 µg/mL
same,MIC90,[28],> 8 µg/mL
same,MIC50,[29],8 µg/mL
same,MIC90,[29],> 16 µg/mL
same,MIC50,[30],4 µg/mL
same,MIC90,[30],> 8 µg/mL
same,MIC50,[31],4 µg/mL
same,MIC90,[31],> 8 µg/mL
same,MIC50,[32],4 µg/mL
same,MIC90,[32],> 8 µg/mL
same,MIC50,[33],4 µg/mL
same,MIC90,[33],> 8 µg/mL
same,MIC50,[34],0.06 µg/mL
same,MIC90,[34],> 8 µg/mL
same,MIC50,[35],0.06 µg/mL
same,MIC90,[35],> 8 µg/mL
same,MIC50,[36],0.5 µg/mL
same,MIC90,[36],> 8 µg/mL
same,MIC50,[37],2 µg/mL
same,MIC90,[37],> 8 µg/mL
same,MIC50,[38],4 µg/mL
same,MIC90,[38],> 8 µg/mL
same,MIC50,[39],4 µg/mL
same,MIC90,[39],> 8 µg/mL
same,MIC50,[40],0.06 µg/mL
same,MIC90,[40],> 8 µg/mL

# Source: ChEMBL document CHEMBL1649165, “Activity profile in vitro of micafungin against Spanish clinical isolates of common and emerging species of yeasts and molds” (2009)
